Activity calls are given as the source filed them. The calls are words filed in the database; no cut-off is given here.
Experiments:
MDA-MB-435 [1] = assay: Induction of apoptosis in human MDA-MB-435 cells assessed as late apoptotic cells at 1 uM after 24 hrs by annexin-V FITC/propidium iodide staining-based flow cytometry (reference value: 0.34 +/- 0.08%); assay type: functional
In short: (§1)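 MDA-MB-435 cells treated 24 h, stained with annexin V-FITC/PI per kit instructions, analysed by flow cytometry. Quadrant statistics: lower right taken as apoptotic, upper right as necrotic or post-apoptotic necrotic. Representative of three similar experiments.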

MDA-MB-435 [2] = assay: Cell cycle arrest in human MDA-MB-435 cells assessed as accumulation at G1 phase at 1 uM after 24 hrs by propidium iodide staining-based flow cytometry (reference value: 28.06%); assay type: functional
MDA-MB-435 [3] = assay: Induction of apoptosis in human MDA-MB-435 cells assessed as early apoptotic cells at 1 uM after 24 hrs by annexin-V FITC/propidium iodide staining-based flow cytometry (reference value: 0.61 +/- 0.24%); assay type: functional; in short: as §1
MDA-MB-435 [4] = assay: Induction of apoptosis in human MDA-MB-435 cells assessed as morphological changes at 0.25 to 1 uM by DAPI staining-based fluorescence microscopy; assay type: functional, cell-based
In short: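 Treated MDA-MB-435 cells washed in ice-cold PBS, fixed 20 min in 4% paraformaldehyde, stained 30 min at 37 °C with DAPI (50 µg/mL) containing 100 µg/mL RNase A. After PBS washes, examined by fluorescence microscopy (excitation 340 nm, emission 488 nm).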

MDA-MB-435 [5] = assay: Cell cycle arrest in human MDA-MB-435 cells assessed as accumulation at G2/M phase at 1 uM after 24 hrs by propidium iodide staining-based flow cytometry (reference value: 14.05%); assay type: functional
MDA-MB-435 [6] = assay: Cell cycle arrest in human MDA-MB-435 cells assessed as accumulation at S phase at 0.25 uM after 24 hrs by propidium iodide staining-based flow cytometry (reference value: 57.11%); assay type: functional
MDA-MB-435 [7] = assay: Induction of apoptosis in human MDA-MB-435 cells assessed as dead cells at 0.5 uM after 24 hrs by annexin-V FITC/propidium iodide staining-based flow cytometry (reference value: 0.61 +/- 0.24%); assay type: functional
MDA-MB-435 [8] = assay: Induction of apoptosis in human MDA-MB-435 cells assessed as viable cells at 0.5 uM after 24 hrs by annexin-V FITC/propidium iodide staining-based flow cytometry (reference value: 98.62 +/- 0.25%); assay type: functional; conditions: MDA-MB-435, 24 h, read-out: Activity; in short: as §1
Calf thymus DNA = assay: Induction of DNA intercalation activity of calf thymus DNA topoisomerase 1 assessed as unwinding of pBR322 DNA up to 100 uM after 30 mins by Agarose gel electrophoresis; assay type: nucleic-acid assay; conditions: Bos taurus
In short: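 Relaxed pBR322 made by treating supercoiled plasmid with excess Topo I (10 units), then proteinase K digestion at 37 °C, phenol-chloroform extraction and ethanol precipitation. Incubated with compound 30 min at 37 °C, run on 1% agarose gel at 5 V/cm for 2 h in TAE, stained with 0.5 µg/mL ethidium bromide, viewed under UV.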

MDA-MB-435 [9] = assay: Induction of apoptosis in human MDA-MB-435 cells assessed as downregulation of Bcl-2 protein expression at 0.25 to 1 uM after 12 hrs by Western blotting analysis; assay type: functional, cell-based
In short: (§2)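 Treated MDA-MB-435 cells lysed in ice-cold Tris-HCl pH 7.4 buffer with Triton, phosphatase and protease inhibitors. Lysates clarified, boiled in SDS loading buffer, run on 8-12% SDS-PAGE and blotted. Membranes blocked in 5% skim milk, probed with primary antibodies, then peroxidase secondaries with ECL detection. β-actin as loading control.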

MDA-MB-435 [10] = assay: Induction of apoptosis in human MDA-MB-435 cells assessed as upregulation of Bax protein expression at 0.25 to 1 uM after 12 hrs by Western blotting analysis; assay type: functional, cell-based; in short: as §2
MDA-MB-435 [11] = assay: Cell cycle arrest in human MDA-MB-435 cells assessed as accumulation at G1 phase at 0.5 uM after 24 hrs by propidium iodide staining-based flow cytometry (reference value: 28.06%); assay type: functional
MDA-MB-435 [12] = assay: Cytotoxicity against human MDA-MB-435 cells assessed as growth inhibition after 72 hrs by MTT assay; assay type: functional, cell-based; conditions: MDA-MB-435, 72 h
In short: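 MTT assay: cells treated in triplicate with a range of concentrations for 72 h at 37 °C, 5% CO2. Medium replaced, MTT (5 mg/mL) added for 4 h, then SDS/isobutanol/HCl solubiliser overnight. Absorbance read at 590 nm. Inhibition calculated against control and blank wells; IC50 is concentration giving 50% growth inhibition; three independent experiments.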

MDA-MB-435 [13] = assay: Cell cycle arrest in human MDA-MB-435 cells assessed as accumulation at sub-G1 phase at 0.25 uM after 24 hrs by propidium iodide staining-based flow cytometry (reference value: 0.79%); assay type: functional
MDA-MB-435 [14] = assay: Cell cycle arrest in human MDA-MB-435 cells assessed as accumulation at sub-G1 phase at 1 uM after 24 hrs by propidium iodide staining-based flow cytometry (reference value: 0.79%); assay type: functional
Bos taurus = species on record: Bos taurus; assay: Inhibition of calf thymus DNA topoisomerase 1-mediated relaxation of supercoiled pBR322 DNA at 10 to 100 uM after 30 mins by Agarose gel electrophoresis
In short: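 Relaxation assay with 0.5 µg supercoiled pBR322 and 1 unit calf thymus Topo I, 20 µL. Buffer: 10 mM Tris–HCl pH 7.9, 150 mM NaCl, 0.1% BSA, 1 mM spermidine, 5% glycerol. Incubated 37 °C for 30 min; stopped with sarcosyl stop solution. 1% agarose gel, 5 V/cm, 2 h, TAE; ethidium bromide stain (0.5 µg/mL), UV. DMSO stocks. At least duplicate.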

MDA-MB-435 [15] = assay: Induction of apoptosis in human MDA-MB-435 cells assessed as late apoptotic cells at 0.5 uM after 24 hrs by annexin-V FITC/propidium iodide staining-based flow cytometry (reference value: 0.34 +/- 0.08%); assay type: functional; in short: as §1
MDA-MB-435 [16] = assay: Cell cycle arrest in human MDA-MB-435 cells assessed as accumulation at S phase at 0.5 uM after 24 hrs by propidium iodide staining-based flow cytometry (reference value: 57.11%); assay type: functional
MDA-MB-435 [17] = assay: Cell cycle arrest in human MDA-MB-435 cells assessed as increase in CDC2 expression at 0.25 to 1 uM after 12 to 24 hrs by Western blotting analysis; assay type: functional, cell-based; in short: as §2
MDA-MB-435 [18] = assay: Cell cycle arrest in human MDA-MB-435 cells assessed as accumulation at G2/M phase at 0.5 uM after 24 hrs by propidium iodide staining-based flow cytometry (reference value: 14.05%); assay type: functional
MDA-MB-435 [19] = assay: Induction of DNA damage in human MDA-MB-435 cells assessed as phosphorylation of H2AX at Ser139 at 0.5 uM after 12 hrs by Western blotting analysis; assay type: functional, cell-based; in short: as §2
MDA-MB-435 [20] = assay: Induction of DNA damage in human MDA-MB-435 cells assessed as phosphorylation of p53 at Ser15 at 0.5 uM after 12 hrs by Western blotting analysis; assay type: functional, cell-based; in short: as §2

`Oc1ccc(-c2ccc(-c3ccc(O)c(O)c3)cc2)cc1` showed an Activity (MDA-MB-435 [1]) of 8.64%, an Activity (MDA-MB-435 [2]) of 22.42% and an Activity (MDA-MB-435 [3]) of 13.33%. The Activity (MDA-MB-435 [4]) was “Active”, the Activity (MDA-MB-435 [5]) was 54.51% and the Activity (MDA-MB-435 [6]) was 47.81%. For the same compound, the Activity (MDA-MB-435 [7]) was 1.27%, the viability at 0.5 µM (MDA-MB-435 [8]) was 81.6% and the Activity (Calf thymus DNA) was “inactive”. The Activity (MDA-MB-435 [9]) was “Active”, the Activity (MDA-MB-435 [10]) was “Active” and the Activity (MDA-MB-435 [11]) was 30.68%. The IC50 (MDA-MB-435 [12]) was under 1000 nM, the Activity (MDA-MB-435 [13]) was 1.04% and the Activity (MDA-MB-435 [14]) was 10.5%. The inhibition (Bos taurus) was “Active”, the Activity (MDA-MB-435 [15]) was 7.79% and the Activity (MDA-MB-435 [16]) was 26.38%. For the same compound, the Activity (MDA-MB-435 [17]) was “Active”, the Activity (MDA-MB-435 [18]) was 38.41% and the Activity (MDA-MB-435 [19]) was “inactive”. For the same compound, the Activity (MDA-MB-435 [20]) was “inactive”.

Source: ChEMBL document CHEMBL2424614, “A novel p-terphenyl derivative inducing cell-cycle arrest and apoptosis in MDA-MB-435 cells through topoisomerase inhibition” (Eur J Med Chem, 2013)
